Measurements from ChEMBL document CHEMBL1148020, “Synthesis and glycogen phosphorylase inhibitor activity of 2,3-dihydrobenzo[1,4]dioxin derivatives” (Bioorg Med Chem, 2007).

Key:
[1] = Inhibition of glycogen phosphorylase; design: species or system Homo sapiens
Outline: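 Activity measured in the glycogen-synthesis direction at 30 °C with 1% glycogen, with or without glucose-1-phosphate substrate. Buffer was 50 mM triethanolamine/HCl pH 6.8 with 100 mM KCl, 1 mM dithiothreitol and 1 mM EDTA. Muscle or liver phosphorylase a was run without AMP. Phosphorylase b was run with AMP: 1 mM for muscle, 2 mM for liver. Kinetic analysis followed the authors' earlier protocol.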

Homo sapiens [2] = species: Homo sapiens; assay: Inhibition of glycogen phosphorylase A at 625 uM
[3] = target: T1, Glycogen phosphorylase, liver form (Homo sapiens) (UniProt P06737); assay: Inhibition of liver glycogen phosphorylase B at 625 uM
T1 sequence (whole entry): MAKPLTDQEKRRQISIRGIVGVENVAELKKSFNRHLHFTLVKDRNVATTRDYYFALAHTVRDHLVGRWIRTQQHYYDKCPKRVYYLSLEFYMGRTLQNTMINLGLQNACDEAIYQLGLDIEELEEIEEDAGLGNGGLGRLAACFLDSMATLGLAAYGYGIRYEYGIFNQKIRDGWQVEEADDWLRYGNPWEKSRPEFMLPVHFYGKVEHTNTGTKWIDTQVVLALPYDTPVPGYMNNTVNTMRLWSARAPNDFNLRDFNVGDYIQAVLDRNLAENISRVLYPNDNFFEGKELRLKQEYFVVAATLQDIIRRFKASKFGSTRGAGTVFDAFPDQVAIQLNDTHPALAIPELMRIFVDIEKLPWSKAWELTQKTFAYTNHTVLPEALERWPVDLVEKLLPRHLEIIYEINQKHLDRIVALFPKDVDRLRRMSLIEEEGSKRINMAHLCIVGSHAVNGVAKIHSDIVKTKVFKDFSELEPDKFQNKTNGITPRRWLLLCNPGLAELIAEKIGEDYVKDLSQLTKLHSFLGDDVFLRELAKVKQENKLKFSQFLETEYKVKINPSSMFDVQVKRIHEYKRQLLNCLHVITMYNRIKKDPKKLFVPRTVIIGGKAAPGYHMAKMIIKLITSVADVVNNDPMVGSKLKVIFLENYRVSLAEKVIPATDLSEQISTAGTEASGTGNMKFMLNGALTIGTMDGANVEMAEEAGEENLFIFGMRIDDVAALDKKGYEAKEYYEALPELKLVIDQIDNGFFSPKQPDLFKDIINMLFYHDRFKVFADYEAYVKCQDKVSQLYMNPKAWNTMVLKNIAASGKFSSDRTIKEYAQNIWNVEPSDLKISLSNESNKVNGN

Homo sapiens [4] = species: Homo sapiens; assay: Inhibition of glycogen phosphorylase at 625 uM

| IC50 [1] [mM] | inhibition (Homo sapiens [2]) [%] | inhibition [3] [%] | inhibition (Homo sapiens [4]) [%] | SMILES |
| --- | --- | --- | --- | --- |
| 7 |  |  |  | O=C1NC(=O)C(Cc2ccc(OCC3COc4cc5c(cc4O3)OCO5)cc2)S1 (configuration not stated) |
|  | 20 | 20 | 20 | O=C1N=C(O)S/C1=C\c1ccc(OCC2COc3ccccc3O2)cc1 (configuration not stated) |
|  | 20 | 20 | 20 | O=C1NC(=O)C(Cc2ccc(OCC3COc4ccccc4O3)cc2)S1 (configuration not stated) |
